Only some compounds are listed: those with a hit (about 2.3% of all), similar ones and a draw of the others.
TRPC6 act: mouse TRPC6 channel activation | 0.13% of 310,000 active | Q61143 | HEK293-TRPC6 membrane potential dye fluorescence; hits give high values | AID 2550 | B-score at 10 µM;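 active = B-score of the integrated fluorescence ratio above library mean plus 3 SD, and starting fluorescence ratio within library mean plus 5 SD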;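 also: higher score means more depolarization so channel activation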
TRPC4 act: activators of mouse TRPC4 channel; Q9QUQ5; HEK293 TRPC4beta/mu-opioid, Fluo4 calcium fluorescence; hits give high values; B-score at 10 µM; 0.49% of 310,000 active; AID 2237;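 active = B-score above 5 SD of library B-scores, and initial fluorescence ratio not above library mean plus 5 SD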;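 also: positive B-score marks a calcium rise read as TRPC4 activation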
Target sequence (Q9QUQ5 whole entry, looked up): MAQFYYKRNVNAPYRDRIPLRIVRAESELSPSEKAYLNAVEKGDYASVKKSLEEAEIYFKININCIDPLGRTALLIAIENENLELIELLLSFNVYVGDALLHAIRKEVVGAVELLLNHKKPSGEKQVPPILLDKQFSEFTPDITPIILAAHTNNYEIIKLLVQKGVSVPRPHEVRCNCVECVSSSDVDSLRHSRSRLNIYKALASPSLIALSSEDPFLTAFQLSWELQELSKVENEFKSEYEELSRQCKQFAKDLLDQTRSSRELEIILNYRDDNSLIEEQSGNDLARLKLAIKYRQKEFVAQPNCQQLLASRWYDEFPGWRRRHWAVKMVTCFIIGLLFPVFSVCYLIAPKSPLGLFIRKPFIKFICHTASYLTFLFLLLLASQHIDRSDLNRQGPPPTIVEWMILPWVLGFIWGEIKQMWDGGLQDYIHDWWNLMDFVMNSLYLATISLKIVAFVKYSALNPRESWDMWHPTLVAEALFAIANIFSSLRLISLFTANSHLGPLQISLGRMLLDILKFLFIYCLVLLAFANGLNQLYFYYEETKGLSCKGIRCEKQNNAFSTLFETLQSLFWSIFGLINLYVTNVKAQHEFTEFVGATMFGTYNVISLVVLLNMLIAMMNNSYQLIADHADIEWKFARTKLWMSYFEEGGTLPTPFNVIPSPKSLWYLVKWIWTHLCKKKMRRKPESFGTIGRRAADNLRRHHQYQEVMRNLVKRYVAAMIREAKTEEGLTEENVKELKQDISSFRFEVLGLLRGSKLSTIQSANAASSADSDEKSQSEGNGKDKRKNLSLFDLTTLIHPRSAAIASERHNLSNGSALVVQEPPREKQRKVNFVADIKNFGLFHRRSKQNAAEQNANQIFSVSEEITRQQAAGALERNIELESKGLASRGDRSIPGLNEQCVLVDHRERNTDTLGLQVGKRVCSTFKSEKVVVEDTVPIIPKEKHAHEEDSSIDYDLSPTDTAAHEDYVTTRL
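Assay system: HEK293 stable line with TRPC4beta plus mu-opioid receptor; schedule: 45 min room-temperature Fluo4 loading, 110 s read; technique: kinetic Fluo4 calcium fluorescence; evaluation: integrated baseline-normalised fluorescence ratio, converted to per-well B score; controls: buffer (low) and maximal DAMGO (high)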
TRPC4 block: inhibitors of mouse TRPC4 channel; Q9QUQ5; HEK293 TRPC4beta/mu-opioid, DAMGO-evoked Fluo4 calcium flux; hits give low values; B-score at 10 µM; 0.39% of 300,000 active; AID 2247;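 active = B-score over 3 SD under the library average, no early fluorescence shift, positive overall ratio signal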
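Signal: kinetic Fluo4 fluorescence imaging of calcium influx. Material: stable TRPC4beta/mu-opioid receptor HEK293 cells. Probe or stimulus: DAMGO in two steps, submaximal then maximal.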
TRPC4 potent: allosterically enhances the mouse TRPC4 cation channel | Q9QUQ5 | HEK293 TRPC4beta/mu-opioid, DAMGO EC20, Fluo-4 Ca2+ flux; hits give high values | B-score at 10 µM | 0.42% of 310,000 active;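 active = B-score of calcium response area above 5 SD of library B-scores, with initial fluorescence ratio within 5 SD of library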;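 also: B-score of integrated fluorescence ratio over time as area under calcium response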
TRPC6 inhibitor: mouse TRPC6 channel inhibition; Q61143; HEK293-TRPC6, membrane potential dye, ACh-evoked depolarization; hits give low values; B-score at 10 µM; 1.1% of 310,000 active;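 active = B-score under library mean minus 3 SD, initial fluorescence not abnormally high, positive integrated signal ratio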;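 also: B-score derived from integrated fluorescence ratio over the kinetic read; more negative B-score means stronger inhibition of depolarization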
HEK293 TRPC6 ctr: checks TRPC6 modulator effects in parental HEK293 cells | membrane potential dye fluorescence | shares compounds with TRPC6 inhibitor | AID 488924 | membrane potential signal change, % at 10 µM | 51% of 2,400 active;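 active = membrane potential signal moves up or down beyond 5 SD from buffer-only wells, on both duplicate plates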
HEK293 MPD ctr 2: second check of TRPC6 modulator effects in parental HEK293 cells. shares compounds with TRPC6 inhibitor. membrane potential dye fluorescence; after compound, maximal acetylcholine stimulation. inhibition, % at 10 µM. 14% of 2,400 active;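 active = membrane potential signal drops by more than 5 SD from the mean control signal, in both duplicate plates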;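 also: plate controls were acetylcholine ECmax control wells for no effect and buffer only wells for full effect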
TRPC4/MOR mod: selectivity of TRPC6 modulators against mouse TRPC4 | shares compounds with TRPC6 inhibitor | HEK293 TRPC4/mu-opioid, membrane potential fluorescence | percent change from control (negative = decrease, positive = increase), % at 10 µM | 69% of 2,400 active;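 active = membrane potential signal moved up or down beyond 5 SD of buffer control wells, in both duplicate plates, actives on both sides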;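 also: plate controls were assay buffer wells for no effect and DAMGO maximal-effect wells for full effect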
TRPC4 ctr inh 2: mouse TRPC4 off-target activity of TRPC6 modulators, second screen. shares compounds with TRPC6 inhibitor. HEK293 TRPC4/mu-opioid, membrane potential dye fluorescence; stimulated with maximal-effect DAMGO. inhibition, % at 10 µM. 55% of 2,400 active. AID 488928;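 active = drop in membrane potential signal beyond 5 SD of the control wells in both duplicate plates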;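 also: TRPC4 counter screen for TRPC6 hits run under conditions tuned for TRPC6 not TRPC4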
TRPC6 inh conf: mouse TRPC6 inhibitor confirmation; HEK293-TRPC6, membrane potential dye, ACh-evoked depolarization; inhibition, % at 10 µM; shares compounds with TRPC6 inhibitor; 43% of 3,300 active;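 active = fluorescence ratio falls more than 5 SD below the full-stimulation control mean, in both duplicate runs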;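 also: integrated fluorescence ratio of peak minus minimum over baseline after agonist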
TRPC6 act confirm: confirmation of mouse TRPC6 activators. shares compounds with TRPC6 inhibitor. 11% of 2,800 active. activation, % at 10 µM. HEK293-TRPC6 membrane potential dye fluorescence, FDSS;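 active = ratio signal rise beyond 5 SD above unstimulated control wells' mean, seen in both duplicate runs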;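 also: plate controls were buffer EC0 wells for no effect and acetylcholine ECmax response for full effect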
* = called active by the depositor; i = inactive; · = not tested or not shown.

SMILES	TRPC6 act	TRPC4 act	TRPC4 block	TRPC4 potent	TRPC6 inhibitor	HEK293 TRPC6 ctr	HEK293 MPD ctr 2	TRPC4/MOR mod	TRPC4 ctr inh 2	TRPC6 inh conf	TRPC6 act confirm
C/C(=N\NC(=O)c1c[nH]c2ccccc12)c1ccccn1	i	i	i	i	i	·	·	·	·	·	·
Cc1ccc(CSc2nnc([C@@H]3CCCN3C(=O)OC(C)(C)C)o2)cc1	i	i	i	i	i	·	·	·	·	·	·
O=C(COc1ccccc1)NC1CCCCC1	i	i	i	i	i	·	·	·	·	·	·
CC(C)(C)c1ccc(S(=O)(=O)/N=C2\C=C(NS(=O)(=O)c3ccccc3)C(=O)c3ccccc32)cc1	i	i	i	i	-6.1*	-153%*	77%*	-30%*	90%*	81%*	i
COCCCN1CC(=O)N2C(c3ccccc3)c3[nH]c4ccccc4c3C[C@H]2C1=O (stereo partly specified)	i	i	i	i	i	·	·	·	·	·	·
CN(CC(=O)Nc1ccccc1Br)C(=O)c1cc(S(=O)(=O)N(C)C)ccc1N1CCCC1	i	i	i	i	i	·	·	·	·	·	·
N=C1SCC(=O)N1c1ccc(Cl)cc1	i	i	i	i	i	·	·	·	·	·	·
CN1CCN(c2nc(-c3ccc(Cl)cc3)nc3ccccc23)CC1	i	i	i	i	i	·	·	·	·	·	·
COc1cc(NC(=O)c2cc([N+](=O)[O-])ccc2NC(=O)CN2CCN(c3ccccn3)CC2)cc(OC)c1	i	i	i	10*	-5.9*	i	i	i	40%*	i	i
CCC(OCC(O)CN1CCN(CCN2C(=O)c3cccc4cccc(c34)C2=O)CC1)c1ccccc1 (stereo unspecified)	i	i	i	i	-6.1*	-90%*	i	-29%*	77%*	60%*	i
O=C(Nc1ccccc1Cl)N1CCCN(c2nc(-c3ccccc3)ns2)CC1	i	i	i	i	-5.1*	i	i	i	i	i	i
COc1ccc(C(=O)N/N=C/c2ccccn2)cc1OC	i	i	i	i	-7*	-296%*	i	-50%*	40%*	38%*	i
CC(C)c1ccc2c(c1)CCC1C(C)(CN)CCCC21C (stereo unspecified)	i	i	i	i	-6.4*	-82%*	i	-12%*	81%*	58%*	i
CN(C)CCC(=O)N1c2ccccc2Sc2ccc(C(F)(F)F)cc21	i	i	i	i	-6.3*	88%*	92%*	14%*	38%*	89%*	·
CCCC[C@@H]1CNCCN1CCc1cc(C(F)(F)F)cc(C(F)(F)F)c1	i	i	i	i	i	·	·	·	·	·	·
COc1ccc(OC)c(N/C(=N/C(=S)Nc2ccccc2)Nc2nc(C)cc(C)n2)c1	i	i	i	i	i	·	·	·	·	·	·
Cc1ccn2c(NC3CCCCC3)c(C)nc2c1	i	i	i	i	i	·	·	·	·	·	·
O=C(c1ccc(Cn2cc(Cl)cn2)o1)N1CCN(Cc2ccc3c(c2)OCO3)CC1	i	i	i	i	-5.7*	98%*	i	18%*	i	40%*	·
COc1ccc(C(=O)NC(=S)N(CCC(C)C)c2c(N)n(Cc3ccccc3)c(=O)[nH]c2=O)cc1	i	i	i	i	-5.5*	i	i	i	i	i	i
Cc1ccc2nc3c(cc(C(=O)NC4CCCCC4)c(=N)n3C3CCCCC3)c(=O)n2c1	i	i	i	i	-7.8*	-132%*	i	-31%*	43%*	36%*	i

Compound activity deposited in PubChem by Johns Hopkins Ion Channel Center.
